High-throughput results deposited in PubChem BioAssay by several laboratories.
Sampled rows, rich in hits. Any-hit rate of the full collection: about 2%.
HKDC1 inh = HKDC1 (human) hexokinase inhibition | Q2TB90 | recombinant HKDC1, G6PDH/diaphorase resazurin coupled fluorescence | inhibition, % at 20 µM | 340,000 compounds, 0.16% hits;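 active = inhibition above about 35% when tested at 20 µM, limit read from the data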
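System: Recombinant HKDC1 hexokinase | Amount: HKDC1 at 5 µg/mL | Reagent: Glucose with 1 mM ATP | Doses: Single 20 µM dose | Incubation: Reaction time 90 min, room temperature, protected from light | Signal: Coupled resazurin fluorescence, excitation 525 nm, emission 613 nm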
IMP-1 inh = blocks Pseudomonas aeruginosa IMP-1 metallo-beta-lactamase | inhibition, % at 5.6 µM | purified IMP-1, nitrocefin hydrolysis, epi-absorbance fluorescence | 290,000 compounds, 0.45% hits;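 active = inhibition above the mean plus 3 SD of all compounds in the same screening run, cut at about 4.5% in these data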
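assay system = purified recombinant IMP-1 metallo-beta-lactamase enzyme | schedule = 15 min preincubation plus 25 min reaction at 25 °C | signal = Epi-absorbance fluorescence, 480 nm excitation, 530 nm emission | read-out basis = percent inhibition from optical density relative to buffer-blank wells | controls = IMP-1 with DMSO as 0%, enzyme-free DMSO as 100%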
VIM-2 inh = blocks Pseudomonas aeruginosa VIM-2 metallo-beta-lactamase; purified VIM-2, nitrocefin hydrolysis, epi-absorbance fluorescence; inhibition, % at 5.6 µM; AID 1527; 290,000 compounds, 0.89% hits;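 active = inhibition above the mean of all tested compounds plus 3 SD, cutoff set per screening run, cut at about 7.5% in these data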;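 note: red hydrolysis product quenches plate fluorescence so inhibitors raise well fluorescence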
ATG4B inh = inhibitors of human ATG4B cysteine protease. AID 504462. ATG4B cleavage of LC3-PLA2, NBD-HPC fluorescence, 1 h. 340,000 compounds, 0.51% hits. Q9Y4P1. inhibition, % at 8.33 µM; in the data active = inhibition above about 40%
Target sequence (Q9Y4P1 whole entry, looked up): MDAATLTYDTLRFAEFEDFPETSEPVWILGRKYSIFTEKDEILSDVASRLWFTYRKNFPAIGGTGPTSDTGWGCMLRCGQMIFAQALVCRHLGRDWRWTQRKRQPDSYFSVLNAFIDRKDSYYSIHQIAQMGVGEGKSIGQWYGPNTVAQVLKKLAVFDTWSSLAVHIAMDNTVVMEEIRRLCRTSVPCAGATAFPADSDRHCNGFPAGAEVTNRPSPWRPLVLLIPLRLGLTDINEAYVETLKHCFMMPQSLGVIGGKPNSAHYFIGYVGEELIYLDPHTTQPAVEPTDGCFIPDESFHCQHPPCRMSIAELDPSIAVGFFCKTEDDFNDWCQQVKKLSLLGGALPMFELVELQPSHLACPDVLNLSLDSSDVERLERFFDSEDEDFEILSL
beta cell repl = inducers of beta-cell replication in MIN6 cells. 330,000 compounds, 0.29% hits. AID 2380. MIN6 cells proliferation, ATPlite luminescence, 48 h; cells starved in 0.2% serum; 100% = growth in 10% serum. proliferation, % at 10 µM;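 active = compounds whose signal lies at least 3.5 SD above the mean of all wells on their plate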
PvdQ acylase = P. aeruginosa PvdQ acylase inhibition; AID 488965; purified PvdQ acylase, fluorescence plate reader; inhibition, % at 10 µM; 340,000 compounds, 0.063% hits; in the data active = inhibition above about 30%, passing the limit was not always enough
ATG4B confirm = confirmation of human ATG4B inhibitors. shares compounds with ATG4B inh. ATG4B protease fluorescent substrate cleavage assay. inhibition, % at 8.33 µM. 320 compounds, 92% hits. AID 504757; in the data active = inhibition above about 39%
PLA2 ctr = PLA2 (human) inhibition in ATG4B counter-screen; shares compounds with ATG4B inh; 1,600 compounds, 66% hits; AID 588402; inhibition, % at 8.33 µM; purified PLA2, NBD-C6-HPC fluorescence, 45 min; in the data active = inhibition above about 50%
Target sequence (P04054 whole entry, looked up): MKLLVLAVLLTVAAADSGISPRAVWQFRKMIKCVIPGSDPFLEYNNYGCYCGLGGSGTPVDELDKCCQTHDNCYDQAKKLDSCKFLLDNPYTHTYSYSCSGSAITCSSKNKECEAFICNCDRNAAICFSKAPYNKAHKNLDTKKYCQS
Each line names hits and unclear results; the compound was inactive in the other large screens (follow-up assays come after a bar, where shown).

N#Cc1c2c(c(Nc3ccccc3)n3c1nc1ccccc13)CCC2	none
CCn1cc(C(=O)NCc2cccc(C(F)(F)F)c2)c(=O)c2ccc(C)nc21	ATG4B inh 53.5 | PLA2 ctr inactive
CCN(Cc1ccccc1)S(=O)(=O)c1ccc(C(=O)N(CCCN(C)C)c2nc3c(C)c(C)ccc3s2)cc1	ATG4B inh 40 (no result: IMP-1 inh, VIM-2 inh) | PLA2 ctr 50
O=C(CCCn1c(=S)[nH]c2cc3c(cc2c1=O)OCO3)N1CCN(c2ccc(F)cc2)CC1	ATG4B inh 56 | ATG4B confirm 59 | PLA2 ctr inactive
COC(=O)c1ccc(CSc2nc3ccccc3c(=O)n2-c2ccccc2)o1	ATG4B inh 65 | PLA2 ctr 73
CC(C)n1c(-c2ccc(C(C)(C)C)cc2)n[nH]c1=S	none
O=c1c2ccccc2nc(SCc2nnc(-c3ccccc3)o2)n1-c1ccccc1	ATG4B inh 72 (no result: IMP-1 inh, VIM-2 inh) | PLA2 ctr 73
Cc1ccc(C)c(CSc2nnc(-c3cccs3)n2Cc2ccco2)c1	ATG4B inh 83 | PLA2 ctr 77
S=C(Nc1ccccc1Oc1ccccc1)Nc1cccc(Cl)c1Cl	ATG4B inh 88.4 (no result: beta cell repl) | PLA2 ctr 94.7
Cc1ccc(Cl)cc1N1CCN(C(=O)CSc2nnc3n2C(C)(C)Cc2ccccc2-3)CC1	ATG4B inh 44 | PLA2 ctr 69
Cc1cc(C)cc(N2CCCn3c2nc2c3c(=O)[nH]c(=O)n2C)c1	none
CC1=NN(c2ccc(C(=O)O)cc2)C(=O)/C1=C\c1ccc(OC(=O)c2cccs2)cc1	ATG4B inh 85 | PLA2 ctr 70
O=C(Nc1ccc(Cl)cc1)NC1CCCCC1Cc1ccco1 (stereo not drawn)	ATG4B inh 70 | PLA2 ctr 80
O=C(Nc1ccnn1C1CCN(CCCc2ccccc2)CC1)c1cccc(F)c1	none
CC(=O)Nc1ccc(NC(=O)C(OC(=O)c2ccccc2)C(OC(=O)c2ccccc2)C(=O)O)cc1 (stereo not drawn)	none
CN1/C(=C\C(=O)CSc2nnc(NCc3ccccc3)s2)C(C)(C)c2ccccc21	ATG4B inh 42.0 | PLA2 ctr inactive
Nc1ccc(CCc2ccccn2)cc1	none (no result: IMP-1 inh, VIM-2 inh, beta cell repl)
COc1ccc(Cn2c(=O)[nH]c3cc(C(=O)Nc4ccccc4C)ccc32)cc1	none
Cc1cc(Nc2ccc(Cl)cc2)n(-c2cccc(Cl)c2)n1	ATG4B inh 41.4 | PLA2 ctr 63.4
O=c1cc(-c2ccccc2Cl)oc2c(NS(=O)(=O)c3cc(Cl)cc(Cl)c3O)ccc(O)c12	ATG4B inh 101 | PLA2 ctr 103
O=C(O)C1CC=CCC1C(=O)Nc1cccc(C(=O)N2CCCCC2)c1 (stereo not drawn)	none
Cc1ccc(-n2c(O)c(C=Nc3ccccc3-c3n[nH]c(=S)[nH]c3=O)c3ccccc3c2=O)c(C)c1	ATG4B inh 43 | ATG4B confirm 65 | PLA2 ctr inactive
Cc1cc(Nc2ccc(Cl)cc2)n(-c2ccccc2)n1	none
CC1(C)CC(=O)N(c2cc(Cl)cc(Cl)c2)C(=O)C1	none
CC1=Nc2cc(C(=O)N3CCCCC3)ccc2Sc2ccc(C)cc21	ATG4B inh 52 | PLA2 ctr inactive
Cn1c(Cn2c(C(F)(F)F)nc3ccccc32)nc2ccccc21	none
CNC(=O)Nc1cccc(-c2cc(-c3c(Cl)cccc3Cl)no2)c1	ATG4B inh 59 | PLA2 ctr 65
Cn1c(C(=O)NC2CCCCC2)cc2c(=O)n(C)c3ccccc3c21	none
O=C1[C@@H](Oc2ccccc2)[C@@H](c2cccnc2)N1c1ccccc1	none (no result: IMP-1 inh, VIM-2 inh, beta cell repl)
Cc1cc(C(=O)Nc2ccc(F)cc2C)n(-c2ccccc2)n1	none
COc1ccc(-c2n[nH]c(C(F)(F)F)c2-c2cc3ccccc3o2)c(O)c1	ATG4B inh 58 | ATG4B confirm 64 | PLA2 ctr inactive
Cc1nc(N2CCN(C(=O)c3ccco3)CC2)c2c3c(sc2n1)CCCC3	ATG4B inh 68 | PLA2 ctr 67
O=C(Nc1cccc(N=Cc2cc(Br)cc(Br)c2O)c1)c1ccco1	ATG4B inh 69 (no result: beta cell repl) | PLA2 ctr 60
O=C(CCCOc1ccc(Cl)cc1Cl)N1CCc2ccccc2C1	ATG4B inh 50 | PLA2 ctr 51
CC(C)(C)c1nnc(NC(=O)Nc2ccc(Cl)cc2)s1	none
NC(=O)c1ccc(N2CCCCCC2)c([N+](=O)[O-])c1	ATG4B inh 68 | PLA2 ctr 70
O=C(CCCn1c(=S)[nH]c2cc3c(cc2c1=O)OCO3)N1CCN(c2ncccn2)CC1	none
CC1(C)Cc2cccc(Oc3cc(NN4CCCCC4)c([N+](=O)[O-])cc3[N+](=O)[O-])c2O1	none
Cc1ccc(S(=O)(=O)N2CCOCCOCCOCCOCCOCC2)cc1	none
CCC(C)[C@H](Nc1nc(-c2ccccc2)nc2c1oc1ccccc12)C(=O)O (stereo partly drawn)	ATG4B inh 44.1 | PLA2 ctr 54.4
O=C(Nc1nc(COc2ccccc2)cs1)c1ccccc1F	ATG4B inh 54 | PLA2 ctr inactive
O=C(COC(=O)c1ccccn1)Nc1ccc2c(c1)OCO2	none
COc1cc(/C=C2\SC(=Nc3ccccc3)N(CCc3c[nH]c4ccccc34)C2=O)ccc1OC(C)C(=O)O (stereo not drawn)	ATG4B inh 46.0 | ATG4B confirm 51.0 | PLA2 ctr inactive
Nc1nc(Sc2c([N+](=O)[O-])cc(C(F)(F)F)cc2[N+](=O)[O-])n[nH]1	none
Cc1c(N)c(C(C)(C)C)cc(C(C)(C)C)c1[N+](=O)[O-]	none
Cn1c(SCc2nn[nH]n2)nc2c1c(=O)n(Cc1ccccc1Cl)c(=O)n2C	none
CCn1cc(C(=O)OCc2cccc(Br)c2)c(=O)c2ccc(C)nc21	ATG4B inh 46 | PLA2 ctr 53
CCCCn1c(-c2cccs2)nc2nc3ccccc3nc21	none
O=C(CSc1nc2c(c(=O)n1-c1ccc(Cl)cc1)SCC2)Nc1nccs1	ATG4B inh 61 (no result: beta cell repl) | PLA2 ctr 80
CCC(CC)C(=O)c1c[nH]c(C(=O)N2CCN(c3ccccc3)CC2)c1	none
S=C(Nc1ccc(Cl)cc1Cl)Nc1ccccc1Oc1ccccc1	ATG4B inh 71.6 | PLA2 ctr 79.2
Cc1nnsc1C(=O)NC(C)C12CC3CC(CC(C3)C1)C2 (stereo not drawn)	none
